Data: ChEMBL document CHEMBL1140585, “Synthesis and antioxidant properties of substituted 3-benzylidene-7-alkoxychroman-4-ones” (Bioorg Med Chem Lett, 2007)
Calls of active or inactive are those of the source. The calls are words filed in the database; no cut-off is given here.

How the values were obtained:
[1] = tested on: Radical scavenging activity; test: Antioxidant activity assessed as DPPH free radical scavenging activity; type: functional
How it was run: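 DPPH in methanol (150 µM) incubated with various compound concentrations at 37 C for 30 min; absorbance read at 517 nm. Percent scavenging = 100 × (Abs control − Abs compound)/Abs control; IC50 obtained by linear regression of percent inhibition against concentration.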

Brain = test: Antioxidant activity in Wistar rat brain assessed as inhibition of lipid peroxidation; type: functional, tissue-based
How it was run: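 Brain homogenate (10% w/v) of young adult male Wistar rats in 0.15 M KCl, 800g 10 min supernatant. Compounds in DMSO at varying amounts; peroxidation started with FeCl3 plus ascorbic acid, 20 min at 37 C. Stopped with phosphotungstic acid and thiobarbituric acid, heated 100 C 10 min, n-butanol extract read by fluorescence (ex 515/em 555 nm); IC50 from log dose–inhibition curve.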

[2] = Antioxidant activity at 100 ug by ferric reducing antioxidant power assay; type: functional
How it was run: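 FRAP reagent: 10 vol 300 mM acetate buffer pH 3.6, 1 vol 10 mM TPTZ in 40 mM HCl, 1 vol 20 mM FeCl3, diluted to 1/3 with methanol, pre-warmed to 37 C. Diluted compound mixed with reagent, 8 min at 37 C, absorbance at 593 nm against methanol blank; expressed as lM ferric reduced to ferrous, calibrated with known ferrous ion.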

IC50 [1] [µM] | IC50 (Brain) [µM] | Compound | Activity [2]
24.3 | 11.9 | CCOc1ccc2c(c1)OC/C(=C\c1ccc(O)c(O)c1)C2=O | 62.7
> 100 | > 100 | COc1ccc(/C=C2\COc3cc(OC)ccc3C2=O)cc1 | inactive
35 | 14.3 | O=C1/C(=C/c2ccc(O)c(O)c2)COc2cc(O)ccc21 [SAPPANONE A] | 49.3
24.5 | 11 | CCCCOc1ccc2c(c1)OC/C(=C\c1ccc(O)c(O)c1)C2=O | 44.6
36.3 | 41.6 | Cc1c(C)c2c(c(C)c1O)CCC(C)(C(=O)O)O2 (stereo unspecified) [TROLOX] | 41.9
30.8 | 11 | COc1ccc2c(c1)OC/C(=C\c1cc(OC)c(O)c(OC)c1)C2=O | 61.6
> 100 | > 100 | O=C1/C(=C/c2ccc(O)cc2)COc2cc(O)ccc21 | inactive
> 100 | > 100 | COc1cccc(/C=C2\COc3cc(OC)ccc3C2=O)c1 | inactive
27.2 | 12.1 | COc1ccc2c(c1)OC/C(=C\c1ccc(O)c(O)c1)C2=O | 71.6
> 100 | > 100 | COc1ccc2c(c1)OC/C(=C\c1ccc(O)cc1)C2=O | inactive
25.4 | 11.4 | CCCOc1ccc2c(c1)OC/C(=C\c1ccc(O)c(O)c1)C2=O | 53.8
> 100 | > 100 | COc1ccc2c(c1)OC/C(=C\c1ccccc1OC)C2=O | inactive
